According to ChEMBL document CHEMBL1764953, “Discovery of orally active carboxylic acid derivatives of 2-phenyl-5-trifluoromethyloxazole-4-carboxamide as potent diacylglycerol acyltransferase-1 inhibitors for the potential treatment of obesity and diabetes” (J Med Chem, 2011):
pEC50, pIC50: −log10 of the molar value. Converted amounts (≈) assume the structure as drawn. The source made the active and inactive calls. No cut-off for these calls is given here.

Key:
[1] = Cmax in diet-induced obese rat at 1 mg/kg, po administered once daily for 3 weeks; assay type: ADME, organism-based; set-up: dose 1 mg/kg, route oral; settings: in vivo
[2] = biological target: Cytochrome P450 2C19 (Homo sapiens, UniProt P33261); assay: Inhibition of CYP2C19; assay type: ADME
[3] = system: Rattus norvegicus; assay: Antiobesity activity in diet-induced obese rat assessed as reduction in body weight gain at 3 mg/kg, po qd; assay type: functional; set-up: scale not given: the % may be the effect or the level left
Summary of the method: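 Male DIO rats given 3 mg/kg po once daily for 1 week, with body weight gain followed. At study end, rats were fasted 4 h and challenged with corn oil 5 mL/kg; plasma triglycerides were measured 4 h later and compared with the vehicle group.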

[4] = biological target: T1, Diacylglycerol O-acyltransferase 2 (Homo sapiens, UniProt Q96PD7); assay: Inhibition of human DGAT2 expressed in baculovirus infected Sf9 cells using palmitoyl-1-14C-coenzyme A by TLC assay
T1 sequence (Q96PD7 whole entry): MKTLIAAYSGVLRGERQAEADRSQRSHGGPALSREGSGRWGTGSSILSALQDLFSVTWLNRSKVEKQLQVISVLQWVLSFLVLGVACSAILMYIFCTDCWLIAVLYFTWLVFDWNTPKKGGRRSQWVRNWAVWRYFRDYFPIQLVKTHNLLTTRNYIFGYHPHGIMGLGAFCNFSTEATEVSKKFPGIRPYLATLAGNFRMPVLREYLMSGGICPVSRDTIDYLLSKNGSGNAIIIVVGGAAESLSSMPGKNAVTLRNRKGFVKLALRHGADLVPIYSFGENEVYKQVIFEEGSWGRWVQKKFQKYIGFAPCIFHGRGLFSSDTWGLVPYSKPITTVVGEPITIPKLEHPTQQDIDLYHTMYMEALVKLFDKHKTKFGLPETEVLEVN
Summary of the method: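 DGAT-2 membranes from baculovirus-infected Sf9 cells, diluted to 0.313 mg/mL in 50 mM Tris pH 7.5, 20 mM MgCl2, 0.25 M sucrose. Preincubated 15 min on ice with compound (0–600 μM solutions in 20% DMSO), then DAG and 8.3 μM [14C]palmitoyl-CoA solutions added; 5 min at 37 °C. Lipids extracted with chloroform/methanol, resolved by TLC, phosphoimager read-out.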

[5] = system: Rattus norvegicus; assay: Antidiabetic activity in diet-induced obese Sprague-Dawley rat assessed as effect on insulin level at 1 mg/kg, po administered once daily for 3 weeks measured after 30 mins by OGTT; assay type: functional, organism-based; set-up: dose 1 mg/kg
Summary of the method: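 DIO rats (n = 10/group) on high fat diet, dosed po once daily in Klucel suspension for 3 weeks. On day 21 an oral glucose challenge of 2 g/kg was given, and plasma insulin was measured at the 30 min time point.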

[6] = system: Rattus norvegicus; assay: Antidiabetic activity in diet-induced obese Sprague-Dawley rat assessed as decrease in glucose excursion at 3 mg/kg, po administered once daily for 3 weeks by OGTT; assay type: functional; set-up: scale not given: the % may be the effect or the level left
Summary of the method: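 Male Sprague-Dawley DIO rats (n = 10/group), 550–650 g, reverse light/dark cycle, high fat diet from 7 weeks of age; dosed po once daily in Klucel suspension.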

[7] = Volume of distribution in Beagle dog at 5 mg/kg, iv; assay type: ADME, organism-based, Canis lupus familiaris; set-up: dose 5 mg/kg, route intravenous; settings: in vivo
[8] = system: Rattus norvegicus; assay: Antiobesity activity in diet-induced obese rat assessed as decrease in food intake at 3 mg/kg, po administered once daily for 3 weeks; assay type: functional; set-up: scale not given: the % may be the effect or the level left
Summary of the method: (§1)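 Male DIO rats, 19 weeks old, on high fat diet for 12 weeks, dosed po once daily with Klucel (hydroxypropyl cellulose) suspension for 22 days; 10 rats per group. Body weight followed throughout; daily food intake recorded on days 1–3, 8, 9, 15 and 16, values averaged per group.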

[9] = Oral bioavailability in Hanover Wistar rat at 10 mg/kg; assay type: ADME, organism-based; settings: in vivo
Summary of the method: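 Hanover Wistar rats (n = 3) with jugular/femoral cannulae, oral gavage of a 2 mg/mL suspension in 2% Klucel LF with 0.1% Tween 80; femoral-vein sampling, EDTA plasma, acetonitrile precipitation, LC-MS/MS (5.0–5000 ng/mL), noncompartmental analysis; F relative to 5 mg/kg iv; mean of n = 3.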

[10] = system: Rattus norvegicus; assay: Antiobesity activity in diet-induced obese rat assessed as reduction in body weight gain at 1 mg/kg, po administered once daily for 3 weeks; assay type: functional; set-up: scale not given: the % may be the effect or the level left; summary of the method: as §1
[11] = biological target: Cytochrome P450 3A4 (Homo sapiens, UniProt P08684); assay: Inhibition of CYP3A4; assay type: ADME
[12] = Tmax in Hanover Wistar rat at 10 mg/kg, po; assay type: ADME, organism-based; set-up: dose 10 mg/kg, route oral; settings: in vivo
Summary of the method: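 Oral gavage to rats (jugular/femoral vein-cannulated, femoral vein blood sampling) or beagle dogs, n = 3, as a 2 mg/mL suspension in 2% Klucel LF with 0.1% Tween 80 in water. Plasma extracted by acetonitrile protein precipitation and quantified by LC-MS/MS (linear 5.0–5000 ng/mL). Noncompartmental analysis; mean of 3.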

[13] = biological target: hERG (Homo sapiens, UniProt Q12809); assay: Inhibition of human ERG-mediated current expressed in CHO cells by patch clamp method; assay type: cell-based; settings: CHO cells expressing human ERG
Summary of the method: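 hERG-transfected CHO cells on automated whole-cell patch clamp at a holding potential of −80 mV; 1 s depolarizing pulse at 0.1 Hz; tail current measured at −40 mV. Sequence: 0.3% DMSO vehicle, three ascending log-interval concentrations up to 30 μM or the solubility limit, then 1 μM E-4031. At least 3 cells per compound; data normalized to vehicle and fitted with the Hill equation.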

[14] = system: Rattus norvegicus; assay: Antiobesity activity in diet-induced obese rat assessed as decrease in food intake at 0.3 mg/kg, po administered once daily for 3 weeks; assay type: functional; set-up: scale not given: the % may be the effect or the level left; summary of the method: as §1
[15] = Half life in Beagle dog at 5 mg/kg, iv; assay type: ADME, organism-based, Canis lupus familiaris; set-up: dose 5 mg/kg, route intravenous; settings: in vivo
Summary of the method: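 Plasma levels by protein precipitation with acetonitrile and LC-MS/MS (linear range 5.0–5000 ng/mL); noncompartmental analysis; mean of n = 3.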

[16] = Solubility of the compound at mp 217 degC; assay type: physicochemical
[17] = biological target: T2, Diacylglycerol O-acyltransferase 1 (Homo sapiens, UniProt O75907); assay: Inhibition of human DGAT1 expressed in CHO-K1 cells after 1 hr using 14C palmitic acid
T2 sequence (O75907 whole entry): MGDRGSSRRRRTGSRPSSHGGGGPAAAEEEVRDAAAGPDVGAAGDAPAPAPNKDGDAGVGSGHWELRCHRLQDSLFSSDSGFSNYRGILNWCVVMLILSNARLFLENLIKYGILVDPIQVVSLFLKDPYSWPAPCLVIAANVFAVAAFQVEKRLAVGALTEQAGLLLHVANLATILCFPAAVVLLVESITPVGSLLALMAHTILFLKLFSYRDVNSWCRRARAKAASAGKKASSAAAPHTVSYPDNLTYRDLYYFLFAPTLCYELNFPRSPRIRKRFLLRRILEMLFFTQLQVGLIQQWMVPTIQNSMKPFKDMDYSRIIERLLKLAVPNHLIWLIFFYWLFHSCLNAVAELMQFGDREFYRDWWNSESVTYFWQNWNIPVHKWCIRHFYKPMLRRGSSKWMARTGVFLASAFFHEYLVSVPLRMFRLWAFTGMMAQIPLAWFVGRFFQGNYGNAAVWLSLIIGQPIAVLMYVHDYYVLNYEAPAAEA

[18] = biological target: Cytochrome P450 2C9 (Homo sapiens, UniProt P11712); assay: Inhibition of CYP2C9; assay type: ADME
[19] = system: Rattus norvegicus; assay: Antiobesity activity in diet-induced obese rat assessed as reduction in body weight gain at 0.3 mg/kg, po administered once daily for 3 weeks; assay type: functional; set-up: scale not given: the % may be the effect or the level left; summary of the method: as §1

Cytochrome P450 3A4, sequence (P08684 whole entry): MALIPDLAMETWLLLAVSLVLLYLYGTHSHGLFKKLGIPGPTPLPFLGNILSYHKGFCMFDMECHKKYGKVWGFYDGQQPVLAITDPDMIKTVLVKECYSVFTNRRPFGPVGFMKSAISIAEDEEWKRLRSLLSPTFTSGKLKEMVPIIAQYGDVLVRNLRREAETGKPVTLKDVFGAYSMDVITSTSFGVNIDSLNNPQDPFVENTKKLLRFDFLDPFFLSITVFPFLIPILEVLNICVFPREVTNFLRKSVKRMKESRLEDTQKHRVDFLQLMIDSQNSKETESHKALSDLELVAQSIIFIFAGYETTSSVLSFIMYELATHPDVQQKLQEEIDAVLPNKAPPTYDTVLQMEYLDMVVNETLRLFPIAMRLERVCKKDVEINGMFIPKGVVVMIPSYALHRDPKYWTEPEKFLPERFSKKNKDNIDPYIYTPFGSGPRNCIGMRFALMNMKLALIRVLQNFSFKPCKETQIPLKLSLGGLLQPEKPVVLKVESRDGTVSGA
hERG, sequence (Q12809 whole entry): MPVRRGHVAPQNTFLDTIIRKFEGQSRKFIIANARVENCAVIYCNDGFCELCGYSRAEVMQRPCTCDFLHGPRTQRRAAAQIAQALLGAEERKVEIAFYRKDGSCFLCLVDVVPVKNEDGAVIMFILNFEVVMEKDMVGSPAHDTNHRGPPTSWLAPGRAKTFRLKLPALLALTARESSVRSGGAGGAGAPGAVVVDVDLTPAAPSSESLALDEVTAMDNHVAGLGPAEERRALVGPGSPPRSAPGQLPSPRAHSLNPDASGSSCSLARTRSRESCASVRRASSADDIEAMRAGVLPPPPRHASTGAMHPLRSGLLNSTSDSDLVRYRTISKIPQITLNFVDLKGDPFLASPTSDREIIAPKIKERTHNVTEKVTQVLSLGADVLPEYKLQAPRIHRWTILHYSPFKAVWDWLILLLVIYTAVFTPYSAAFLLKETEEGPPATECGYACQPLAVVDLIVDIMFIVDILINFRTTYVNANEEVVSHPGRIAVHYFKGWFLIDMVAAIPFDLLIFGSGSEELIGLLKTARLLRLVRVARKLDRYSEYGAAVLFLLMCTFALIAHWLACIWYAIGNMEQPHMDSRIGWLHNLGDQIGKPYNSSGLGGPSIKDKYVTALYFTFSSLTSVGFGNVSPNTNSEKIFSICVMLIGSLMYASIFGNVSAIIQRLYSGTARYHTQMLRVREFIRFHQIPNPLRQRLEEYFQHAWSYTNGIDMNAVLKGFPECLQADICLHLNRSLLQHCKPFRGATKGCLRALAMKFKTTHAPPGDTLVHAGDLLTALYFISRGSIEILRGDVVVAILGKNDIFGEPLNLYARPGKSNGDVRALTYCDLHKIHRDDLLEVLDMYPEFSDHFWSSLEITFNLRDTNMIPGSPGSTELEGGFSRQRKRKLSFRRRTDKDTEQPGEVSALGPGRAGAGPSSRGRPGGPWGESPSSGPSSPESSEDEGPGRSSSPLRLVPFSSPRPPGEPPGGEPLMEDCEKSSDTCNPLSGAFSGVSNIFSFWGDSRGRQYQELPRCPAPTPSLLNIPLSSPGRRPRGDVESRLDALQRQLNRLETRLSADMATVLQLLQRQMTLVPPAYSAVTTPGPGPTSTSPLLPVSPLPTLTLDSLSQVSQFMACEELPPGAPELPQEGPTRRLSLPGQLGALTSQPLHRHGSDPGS
Cytochrome P450 2C19, sequence (P33261 whole entry): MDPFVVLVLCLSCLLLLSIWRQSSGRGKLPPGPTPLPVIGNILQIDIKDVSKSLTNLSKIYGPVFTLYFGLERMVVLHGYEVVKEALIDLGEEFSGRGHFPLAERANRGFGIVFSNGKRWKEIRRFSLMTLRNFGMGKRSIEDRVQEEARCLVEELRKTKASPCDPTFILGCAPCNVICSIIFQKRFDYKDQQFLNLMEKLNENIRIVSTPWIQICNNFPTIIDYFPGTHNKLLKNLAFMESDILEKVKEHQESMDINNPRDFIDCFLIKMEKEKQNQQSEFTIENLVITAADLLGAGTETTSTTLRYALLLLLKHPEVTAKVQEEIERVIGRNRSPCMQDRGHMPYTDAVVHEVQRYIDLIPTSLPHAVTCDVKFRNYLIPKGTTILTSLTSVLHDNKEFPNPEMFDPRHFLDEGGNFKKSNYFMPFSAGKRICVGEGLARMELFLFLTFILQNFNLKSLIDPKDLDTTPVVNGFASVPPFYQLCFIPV
Cytochrome P450 2C9, sequence (P11712 whole entry): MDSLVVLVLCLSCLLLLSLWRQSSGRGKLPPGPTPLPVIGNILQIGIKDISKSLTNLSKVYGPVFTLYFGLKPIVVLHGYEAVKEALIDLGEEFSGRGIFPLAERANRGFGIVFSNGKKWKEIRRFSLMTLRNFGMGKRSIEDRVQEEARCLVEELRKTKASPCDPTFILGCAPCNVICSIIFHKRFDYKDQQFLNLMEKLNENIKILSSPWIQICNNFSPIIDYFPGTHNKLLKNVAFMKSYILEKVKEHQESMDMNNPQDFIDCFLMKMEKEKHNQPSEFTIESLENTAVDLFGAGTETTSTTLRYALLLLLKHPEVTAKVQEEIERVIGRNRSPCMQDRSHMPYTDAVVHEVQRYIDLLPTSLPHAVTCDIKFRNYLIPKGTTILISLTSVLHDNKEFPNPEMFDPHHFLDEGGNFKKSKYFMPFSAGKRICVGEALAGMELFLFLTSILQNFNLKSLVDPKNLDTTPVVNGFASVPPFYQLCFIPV

Cmax [1]: 4.8 µM
pIC50 [2]: < 4.30
pIC50 [4]: < 4.00
Vd [7]: 0.38 L/kg
bioavailability [9]: 73%
pIC50 [11]: < 4.30
Tmax [12]: 12 h
half-life [15]: 5.3 h
solubility [16]: 15.4 µg/mL (≈ 27 µM)
pEC50 [17]: 6.31
pIC50 [18]: < 4.30
Compound: O=C(Nc1ccc(C2CCN(C(=O)[C@H]3CC[C@H](C(=O)O)CC3)CC2)cc1)c1nc(-c2ccccc2)oc1C(F)(F)F
Activity [3]: 4%
Activity [5]: inactive
Activity [6]: 15%
Activity [8]: 27%
Activity [10]: 6%
IC20 [13]: 30 µM
Activity [14]: 17%
Activity [19]: 5%
